Experimental data taken from ChEMBL document CHEMBL1123156 (J Med Chem, 1986).

Experiments:
Aromatase [1] = target: T1, Aromatase (Homo sapiens, UniProt P11511)
T1 sequence (P11511 whole entry): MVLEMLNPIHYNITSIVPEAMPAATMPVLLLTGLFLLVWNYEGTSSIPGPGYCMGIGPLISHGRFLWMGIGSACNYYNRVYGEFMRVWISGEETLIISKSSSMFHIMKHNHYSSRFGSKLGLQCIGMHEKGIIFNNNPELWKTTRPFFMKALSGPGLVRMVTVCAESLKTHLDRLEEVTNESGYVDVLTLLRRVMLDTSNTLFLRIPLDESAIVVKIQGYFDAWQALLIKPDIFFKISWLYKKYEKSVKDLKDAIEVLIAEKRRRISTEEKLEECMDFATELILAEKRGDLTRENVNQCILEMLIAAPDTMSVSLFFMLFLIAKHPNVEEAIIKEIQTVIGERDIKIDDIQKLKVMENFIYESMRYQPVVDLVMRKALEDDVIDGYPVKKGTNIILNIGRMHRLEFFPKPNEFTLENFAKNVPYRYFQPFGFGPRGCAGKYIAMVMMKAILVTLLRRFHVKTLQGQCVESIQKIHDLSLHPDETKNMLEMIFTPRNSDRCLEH

Aromatase [2] = target: T1, Aromatase; remark: listed apart in the source
[3] = target: T2, Cholesterol side-chain cleavage enzyme, mitochondrial (cytochrome P450scc) (Bos taurus, UniProt P00189); assay: Inhibition of Bovine adrenal cholesterol side chain cleavage cytochrome P450 at 50 ug/mL; details: cattle
T2 sequence (P00189 whole entry): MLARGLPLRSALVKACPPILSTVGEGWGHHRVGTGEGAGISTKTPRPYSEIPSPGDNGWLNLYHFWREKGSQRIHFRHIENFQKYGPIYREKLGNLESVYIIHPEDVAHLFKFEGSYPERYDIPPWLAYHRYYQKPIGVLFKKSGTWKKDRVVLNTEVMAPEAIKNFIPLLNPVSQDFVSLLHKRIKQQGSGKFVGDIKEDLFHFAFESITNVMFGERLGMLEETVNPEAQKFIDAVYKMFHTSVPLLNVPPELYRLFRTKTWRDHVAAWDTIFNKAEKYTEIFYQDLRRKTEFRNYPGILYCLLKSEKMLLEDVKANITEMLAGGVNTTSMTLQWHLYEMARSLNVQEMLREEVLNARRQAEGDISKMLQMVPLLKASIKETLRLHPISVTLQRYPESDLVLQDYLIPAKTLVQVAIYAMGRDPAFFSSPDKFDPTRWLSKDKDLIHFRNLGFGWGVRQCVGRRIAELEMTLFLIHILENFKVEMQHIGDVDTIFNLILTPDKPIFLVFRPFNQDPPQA
Summary of the method: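 Bovine adrenal CSCC enzyme (cholesterol to pregnenolone) preparation. Inhibitor at 50 μg/mL, the highest concentration tested. Result is percent inhibition relative to uninhibited control, as the mean of two determinations (variability <10%).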

Aromatase [4] = target: T1, Aromatase; remark: listed apart in the source
Aromatase [5] = target: T1, Aromatase; assay: Inhibition of Cytochrome P450 19A1 at 20 ug/mL
Summary of the method: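 Human placental aromatase preparation. Inhibitor at 20 μg/mL. Result is percent inhibition of androgen aromatization relative to control.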

SMILES	IC50 (Aromatase [1]) [µM]	IC50 (Aromatase [2]) [µM]	inhibition at 50 ug/mL [3] [%]	Ki (Aromatase [4]) [µM]	inhibition at 20 µg/mL (Aromatase [5]) [%]
Nc1ccc(C2CC(=O)NC2=O)cc1 (stereo not given)	20	10.2	30	–	–
CC1(c2ccc(N)cc2)CC(=O)NC1=O (stereo not given)	12.5	10	0	0.8	–
CCC1(c2ccc(N)cc2)CC(=O)N(C)C1=O (stereo not given)	–	–	0	–	–
CCC1(c2ccc(N)cc2)CC(=O)NC1=O (stereo not given)	13.5	8.4	38	1	–
CN1C(=O)CC(C)(c2ccc(N)cc2)C1=O (stereo not given)	15.7	10	30	1.75	–
NC(=O)CCc1ccc([N+](=O)[O-])cc1	–	–	28	–	8
NC(=O)CCc1ccc(N)cc1	–	–	19	–	38
CN1C(=O)CC(c2ccc(N)cc2)C1=O (stereo not given)	16.6	10	30	1.75	–
CCC1(c2ccc(N)cc2)CCC(=O)NC1=O (stereo not given) [AMINOGLUTETHIMIDE]	–	–	83	–	–
